Laboratory results taken from PMC3426663 (Xenobiotica; the fate of foreign compounds in biological …, 2012).

What was measured:
expressed CYP2B6 = target: T1, expressed CYP2B6 (Homo sapiens, UniProt P20813); experiment: Incubation with expressed CYP2B6; format: in vitro ADME; conditions: for Vmax: expressed CYP2B6 13 pmol, 37°C, 15 min; for depletion of substrate from the incubation mixture: data not shown
T1 sequence (P20813 1-491): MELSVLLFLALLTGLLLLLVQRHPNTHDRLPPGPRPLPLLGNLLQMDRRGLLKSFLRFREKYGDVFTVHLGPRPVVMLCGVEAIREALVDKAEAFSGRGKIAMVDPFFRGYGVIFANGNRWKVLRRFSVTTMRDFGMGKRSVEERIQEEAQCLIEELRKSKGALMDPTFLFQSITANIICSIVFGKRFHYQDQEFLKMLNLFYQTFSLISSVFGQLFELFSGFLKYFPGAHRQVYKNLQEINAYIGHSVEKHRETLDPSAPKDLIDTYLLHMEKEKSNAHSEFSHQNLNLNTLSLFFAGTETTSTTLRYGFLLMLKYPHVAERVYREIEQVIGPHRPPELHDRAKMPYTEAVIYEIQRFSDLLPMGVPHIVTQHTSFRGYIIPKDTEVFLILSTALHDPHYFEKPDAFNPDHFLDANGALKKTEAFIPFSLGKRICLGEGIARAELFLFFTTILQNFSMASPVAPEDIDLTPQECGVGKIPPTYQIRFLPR

expressed CYP3A5 = expressed CYP3A5 (Homo sapiens, UniProt P20815); experiment: Incubation with expressed CYP3A5; format: in vitro ADME; conditions: expressed CYP3A5 13 pmol, 37°C, 15 min
expressed CYP3A5, sequence (P20815 whole entry): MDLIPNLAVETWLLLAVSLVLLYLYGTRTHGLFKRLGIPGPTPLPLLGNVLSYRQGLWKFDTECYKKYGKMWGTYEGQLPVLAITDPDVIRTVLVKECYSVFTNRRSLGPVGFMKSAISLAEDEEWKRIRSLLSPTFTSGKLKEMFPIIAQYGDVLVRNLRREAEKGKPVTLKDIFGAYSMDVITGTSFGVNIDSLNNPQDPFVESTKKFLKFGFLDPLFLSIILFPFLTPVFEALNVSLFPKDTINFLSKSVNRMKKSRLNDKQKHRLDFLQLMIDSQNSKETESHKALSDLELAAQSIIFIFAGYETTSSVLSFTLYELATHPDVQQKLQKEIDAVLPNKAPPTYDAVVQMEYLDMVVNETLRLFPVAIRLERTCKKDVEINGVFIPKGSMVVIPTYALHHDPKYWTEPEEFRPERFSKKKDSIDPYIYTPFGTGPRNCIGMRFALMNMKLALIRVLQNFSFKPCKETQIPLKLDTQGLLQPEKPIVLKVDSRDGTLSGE

expressed CYP2A6 = target: T2, expressed CYP2A6 (Homo sapiens, UniProt P11509); experiment: Incubation with expressed CYP2A6; format: in vitro ADME; conditions: for Vmax: expressed CYP2A6 13 pmol, 37°C, 15 min; for depletion of substrate from the incubation mixture: expressed CYP2A6, data not shown
T2 sequence (P11509 1-494): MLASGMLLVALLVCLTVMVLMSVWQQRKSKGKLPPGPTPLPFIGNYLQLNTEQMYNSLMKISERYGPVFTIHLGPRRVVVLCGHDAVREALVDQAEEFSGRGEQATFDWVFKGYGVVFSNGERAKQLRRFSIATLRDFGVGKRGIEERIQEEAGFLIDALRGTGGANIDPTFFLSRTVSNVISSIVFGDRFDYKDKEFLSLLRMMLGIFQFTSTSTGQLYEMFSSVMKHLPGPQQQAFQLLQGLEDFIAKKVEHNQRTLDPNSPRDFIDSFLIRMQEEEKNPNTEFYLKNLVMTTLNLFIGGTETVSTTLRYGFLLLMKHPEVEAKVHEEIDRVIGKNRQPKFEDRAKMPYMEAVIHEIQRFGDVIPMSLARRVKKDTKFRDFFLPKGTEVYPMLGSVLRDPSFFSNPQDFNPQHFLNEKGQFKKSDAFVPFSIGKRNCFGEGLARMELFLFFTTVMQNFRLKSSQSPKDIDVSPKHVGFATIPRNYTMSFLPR

[1] = test system: human liver microsomes (HLMs); experiment: Identification of Ket and norKet metabolites in HLM incubates; format: in vitro ADME; conditions: HLMs 0.5 mg/ml; for metabolite found in HLM incubates of (R,S)-Ket: (R,S)-Ket 10 μM, Fig. 2A; for metabolite found in HLM incubates of (R,S)-norKet: (R,S)-norKet 10 μM, Fig. 2
[2] = BPD patients 3 days after dosing of (R,S)-Ket; ref Zhao et al., 2012; cited from earlier work
expressed CYP2C19 = expressed CYP2C19 (Homo sapiens, UniProt P33261); experiment: Incubation with expressed CYP2C19; format: in vitro ADME; conditions: data not shown
expressed CYP2C19, sequence (P33261 whole entry, canonical isoform): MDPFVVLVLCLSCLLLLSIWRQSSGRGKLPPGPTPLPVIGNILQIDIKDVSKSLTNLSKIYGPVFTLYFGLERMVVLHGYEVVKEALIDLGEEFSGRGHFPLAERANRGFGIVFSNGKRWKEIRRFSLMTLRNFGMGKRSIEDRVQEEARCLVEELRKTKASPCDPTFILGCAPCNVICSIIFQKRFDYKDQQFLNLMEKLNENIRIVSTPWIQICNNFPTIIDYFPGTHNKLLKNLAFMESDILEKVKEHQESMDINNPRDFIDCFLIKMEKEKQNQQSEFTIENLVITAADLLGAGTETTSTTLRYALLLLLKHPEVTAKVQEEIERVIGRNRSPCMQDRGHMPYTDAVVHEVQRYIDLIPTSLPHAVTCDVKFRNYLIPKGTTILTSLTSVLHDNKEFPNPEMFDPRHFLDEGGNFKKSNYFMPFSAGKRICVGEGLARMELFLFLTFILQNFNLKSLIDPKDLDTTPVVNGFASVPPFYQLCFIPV

[3] = test system: expressed human P450s (1A2, 2A6, 2B6, 2C8, 2C9, 2C19, 2D6, 2E1, 3A4, and 3A5); experiment: Incubation with panel of 10 expressed CYPs; format: in vitro ADME; conditions: for disappearance of substrate, other isoforms (no appreciable effect, cutoff): expressed isoforms other than CYP2A6, CYP2B6, CYP2C19
In short: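 Qualitative isoform screen. Baculovirus-insect cell-expressed human CYP1A2, 2A6, 2B6, 2C8, 2C9, 2C19, 2D6, 2E1, 3A4 or 3A5 with oxidoreductase (13–26 pmol) was incubated at 37°C with 10 μM (R)- or (S)-ketamine, or (R,S)-, (R)- or (S)-norketamine. The NADPH-generating system contained NADP, glucose 6-phosphate, MgCl2 and glucose-6-phosphate dehydrogenase. Ketamine incubations ran 15 min. Products measured by LC/MS/MS.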

[4] = formation of metabolite from (R)-norKet
[5] = formation of metabolite from (S)-norKet

`NC1(c2ccccc2Cl)CC(O)CCC1=O` [4d, (2S,4S;2R,4R)-HNK] showed a Vmax (expressed CYP2B6; [4]) of 0.78 pmol/min/pmol P450, a Vmax (expressed CYP2B6; [5]) of 3.34 pmol/min/pmol P450 and a Vmax (expressed CYP3A5; [4]) of 0.029 pmol/min/pmol P450. The Vmax (expressed CYP3A5; [5]) was 0.20 pmol/min/pmol P450, the Vmax (expressed CYP2A6; [4]) was 1.28 pmol/min/pmol P450 and the Vmax (expressed CYP2A6; [5]) was 4.67 pmol/min/pmol P450. For the same molecule, the “metabolite found in HLM incubates of (R,S)-Ket” value (from here on “metabolite found … (R,S)-Ket”) [1] was “trace amounts” and the “metabolite found in HLM incubates of (R,S)-norKet” value (“metabolite found … (R,S)-norKet” below) [1] was “trace amounts”.
With `CNC1(c2ccccc2Cl)CCCC(O)C1=O` (single isomer, unassigned) [5a] the “decrease of substrate concentration in the incubates” value (expressed CYP2B6; substrate 5a, incubates containing CYP2B6) was 42.5% and the “metabolite found … (R,S)-Ket” value [1] was “significant concentrations”.
With `NC1(c2ccccc2Cl)CCC(O)CC1=O` [4f, (2S,5R;2R,5S)-HNK] the “Clint for formation from (R)-norKet relative to (S)-norKet” value (expressed CYP2B6; enzyme not given, Table 5, fits CYP2B6) was ~ 10 fold, the Vmax (expressed CYP2B6; [4]) was 3.98 pmol/min/pmol P450 and the Vmax (expressed CYP2B6; [5]) was 0.30 pmol/min/pmol P450. The Vmax (expressed CYP3A5; [4]) was 1.69 pmol/min/pmol P450, the Vmax (expressed CYP3A5; [5]) was 5.71 pmol/min/pmol P450 and the Vmax (expressed CYP2A6; [4]) was 0.44 pmol/min/pmol P450. The Vmax (expressed CYP2A6; [5]) was 0.33 pmol/min/pmol P450, the “metabolite found … (R,S)-Ket” value [1] was “significant concentrations” and the “metabolite found … (R,S)-norKet” value [1] was “significant concentrations”.
With `NC1(c2ccccc2Cl)CCC=CC1=O` (stereo not shown) [DHNK, 5,6-dehydronorketamine] the Vmax (expressed CYP2B6; [4]) was 13.0 pmol/min/pmol P450, the Vmax (expressed CYP2B6; [5]) was 7.61 pmol/min/pmol P450 and the Vmax (expressed CYP3A5; [4]) was 0.079 pmol/min/pmol P450. The Vmax (expressed CYP3A5; [5]) was 1.96 pmol/min/pmol P450, the Vmax (expressed CYP2A6; [4]) was 0.98 pmol/min/pmol P450 and the Vmax (expressed CYP2A6; [5]) was 0.92 pmol/min/pmol P450. For the same molecule, the “metabolite found … (R,S)-Ket” value [1] was “significant concentrations”, the “metabolite found … (R,S)-norKet” value [1] was “significant concentrations” and the plasma concentration [2] was > 8 ng/mL.
With `CNC1(c2ccccc2Cl)CCCC(O)C1=O` (single isomer, unassigned) [5b] the “metabolite found … (R,S)-Ket” value [1] was “significant concentrations”.
For `NC1(c2ccccc2Cl)CC(O)CCC1=O` [4e, (2S,4R;2R,4S)-HNK], the Vmax (expressed CYP3A5; [4]) was 0.087 pmol/min/pmol P450, the Vmax (expressed CYP3A5; [5]) was 3.14 pmol/min/pmol P450 and the “metabolite found … (R,S)-Ket” value [1] was “trace amounts”. The “metabolite found … (R,S)-norKet” value [1] was “trace amounts”.
In the case of `N[C@]1(c2ccccc2Cl)CCCCC1=O` [(S)-norKet], the “depletion of substrate from the incubation mixture” value (shortened to “depletion of substrate”) (expressed CYP2C19) was 27.3%, the “disappearance of substrate, other isoforms (no appreciable effect, cutoff)” value ([3]; data not shown) was < 24% and the “depletion of substrate” value (expressed CYP2B6; expressed CYP2B6) was 41.6%. For the same molecule, the “depletion of substrate” value (expressed CYP2A6) was 41.0%.
With `N[C@@]1(c2ccccc2Cl)CCCCC1=O` [(R)-norKet] the “depletion of substrate” value (expressed CYP2C19) was 35.0%, the “disappearance of substrate, other isoforms (no appreciable effect, cutoff)” value ([3]; data not shown) was < 24% and the “depletion of substrate” value (expressed CYP2B6; expressed CYP2B6) was 47.8%. The “depletion of substrate” value (expressed CYP2A6) was 34.5%.
For `NC1(c2ccccc2Cl)CCCC(O)C1=O` [4a, (2S,6S;2R,6R)-HNK], the “metabolite formation by other CYPs” value ([3]; substrate 5a, expressed CYPs other than CYP2B6, data not shown) was < 13 ng/mL, the Vmax (expressed CYP2B6; [4]) was 0.76 pmol/min/pmol P450 and the Vmax (expressed CYP2B6; [5]) was 0.56 pmol/min/pmol P450. For the same molecule, the “N-demethylated metabolite formed (highest rate)” value (expressed CYP2B6; substrate 5a, expressed CYP2B6) was 201.6 ng/mL, the Vmax (expressed CYP3A5; [4]) was 0.29 pmol/min/pmol P450 and the Vmax (expressed CYP3A5; [5]) was 3.87 pmol/min/pmol P450. For the same molecule, the Vmax (expressed CYP2A6; [4]) was 8.18 pmol/min/pmol P450, the Vmax (expressed CYP2A6; [5]) was 3.9 pmol/min/pmol P450 and the “metabolite found … (R,S)-Ket” value [1] was “significant concentrations”. For the same molecule, the “metabolite found … (R,S)-norKet” value [1] was “significant concentrations” and the plasma concentration [2] was > 8 ng/mL.
With `NC1(c2ccccc2Cl)CCC(O)CC1=O` [4c, (2S,5S;2R,5R)-HNK] the Vmax (expressed CYP2B6; [4]) was 16.72 pmol/min/pmol P450, the Vmax (expressed CYP2B6; [5]) was 16.3 pmol/min/pmol P450 and the Vmax (expressed CYP3A5; [4]) was 0.038 pmol/min/pmol P450. The Vmax (expressed CYP3A5; [5]) was 0.30 pmol/min/pmol P450, the Vmax (expressed CYP2A6; [4]) was 1.25 pmol/min/pmol P450 and the Vmax (expressed CYP2A6; [5]) was 1.48 pmol/min/pmol P450. For the same molecule, the “metabolite found … (R,S)-Ket” value [1] was “significant concentrations” and the “metabolite found … (R,S)-norKet” value [1] was “significant concentrations”.
In the case of `NC1(c2ccccc2Cl)CCCC(O)C1=O` [4b, (2S,6R;2R,6S)-HNK], the “generation from (S)- or (R)-norKet by any of the expressed CYPs” value ([3]; 10 expressed CYPs) was “not generated”, the “metabolite found … (R,S)-Ket” value [1] was “significant concentrations” and the “metabolite found … (R,S)-norKet” value [1] was “not detected”.
For `NC1(c2ccccc2Cl)CCCCC1=O` (racemic) [(R,S)-norKet, norketamine], the “metabolite found … (R,S)-Ket” value [1] was “significant concentrations”.
